Results gathered from unrelated publications.
Lines come from different studies, so protocols differ.
Observed: enzyme activity
RET: Proto-oncogene tyrosine-protein kinase receptor Ret (RET, Homo sapiens, UniProt P07949)

SMILES	target	test	setting	remaining activity [%]
COc1cc(NC(=O)Nc2ccccc2Br)cc2sc(NC(=O)c3ccccc3)nc12	RET	inhibitor, radiometric	0.1 µM	106
Cc1cnc(NC2CCOCC2)nc1-n1cnc(C(=O)NC(CN)c2cc(F)cc(Cl)c2)c1 (stereo not drawn)	Proto-oncogene tyrosine-protein kinase receptor Ret (RET, Homo sapiens, UniProt P07949, V804M)	inhibitor, radiometric	1 µM	100
CCN(CC)CCNC(=O)c1c(C)[nH]c(/C=C2\C(=O)Nc3ccc(F)cc32)c1C	RET	inhibitor	0.1 µM	22
COc1cc(Cl)c(C(=O)N[C@@H](CN[C@H]2CC[C@@H](N)CC2)Cc2ccc(C#N)cc2)cc1-c1ccc(CN[C@H](C)c2ccc(C)cc2)o1	RET	inhibitor	1 µM	110
COc1ccc(-c2cn3cc(C(=O)N4CC(O)C4)nc3c(=O)n2C)c(F)c1	RET	inhibitor, radiometric	10 µM	111
Cc1[nH]c(/C=C2\C(=O)Nc3ccc(F)cc32)c(C)c1C(=O)N[C@H]1CCN(C(=O)N(C)C)C1	RET	inhibitor	1 µM	11
CCCOc1ccc(OC)c(F)c1C(=O)c1ccc(C(=O)N[C@@H]2CNC[C@H]2NC(=O)c2ccc3[nH]ncc3c2)cc1	RET	inhibitor	0.1 µM	98
CCOc1ccc(NC(=O)Nc2cc(OC)c3nc(NC(=O)c4ccccc4)sc3c2)cc1	RET	inhibitor, radiometric	0.1 µM	115
CC(C)(O)[C@H]1CC[C@H](Nc2ccc3ncc(-c4cccc(C(F)(F)F)c4)n3n2)CC1	RET	inhibitor	1 µM	86.9
COc1cc(NC(=O)Nc2ccc(Br)cc2)cc2sc(NC(=O)c3ccccc3)nc12	RET	inhibitor, radiometric	0.1 µM	120
Cc1ccc(C(=O)Nc2ccc(CN3CCN(C)CC3)c(C(F)(F)F)c2)cc1C#Cc1cnc2cccnn12	RET		23.5 nM	1.3
CCN(CC)c1ccc(C2=NNC(=O)CC2C)cc1[N+](=O)[O-] (stereo not drawn)	RET	inhibitor	10 µM	102
COC(=O)c1cccc(NC(=O)Nc2cc(C)c3nc(NC(=O)c4ccccc4)sc3c2)c1	RET	inhibitor, radiometric	0.1 µM	109
Cc1sc(C(=O)NC2COC2)cc1-n1cc(NC(=O)Nc2c(F)cccc2Cl)cn1	RET	inhibitor	10 µM	113
CC(C)(C)c1nc2c(s1)c1nc(N)ncc1c1ccc(NS(=O)(=O)c3c(F)cccc3F)c(F)c12	RET	inhibitor, radiometric	1 µM	69
